Our source for the IC50 and Selectivity index values is ChEMBL document CHEMBL1126563, “The inophyllums, novel inhibitors of HIV-1 reverse transcriptase isolated from the Malaysian tree, Calophyllum inophyllum Linn” (J Med Chem, 1993).

Assay [1] concerns the target Human immunodeficiency virus type 1 reverse transcriptase (Human immunodeficiency virus 1, UniProt Q72547). Description: Inhibitory concentration against HIV-1 reverse transcriptase in scintillation proximity assay. In short, it runs like this:
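Recombinant purified HIV-1 RT (2 nM) with 39 nM 50-mer RNA template annealed to biotinylated 17-mer DNA primer; 75 nM dATP, dCTP, dGTP and [3H]TTP. Buffer 50 mM Tris-HCl pH 8.0, 80 mM KCl, 10 mM MgCl2, 10 mM DTT, 0.012% CHAPS. Enzyme, template-primer and inhibitor (90 μM–0.01 nM) preincubated 15 min at 37 °C; reaction 10 min at 37 °C, EDTA stop, streptavidin scintillant beads, scintillation counting.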

In the next assay the test system is MOLT-4. Put plainly: Tested for cytotoxicity in Molt-4 cells by XTT assay. Particulars: Homo sapiens. In kind it is functional, cell-based. In a few lines:
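Molt-4 cells plated at 3×10^4 cells/well with compound; on day 7 XTT conversion to formazan measured, with trypan blue microscopic examination also used; IC50 derived.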

Assay [2] relates to Human immunodeficiency virus 1. Description: Anti-HIV activity against HIV-1 in Molt-4 cells using 7-day infective assay. In kind it is functional, organism-based. Particulars: Human immunodeficiency virus 1, MOLT-4, 168 h. In a few lines: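 Molt-4 cells (3×10^4) infected with 50 tissue culture infectious doses of HIV-1; compound added day 0, cultures refed days 1 and 4 with medium containing compound at initial concentration. On day 7 cells spun down and supernatant RT quantified by microassay; IC50 from RT quantitation.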

Assay [3] in a line: Selectivity index is the ratio of cytotoxicity in Molt-4 cells and anti-HIV- IC50. In kind it is functional. In a few lines: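 Selectivity index = cytotoxicity IC50 (XTT, Molt-4, day 7) divided by anti-HIV IC50 (RT quantitation in supernatant 7 days after HIV-1 infection of Molt-4 cells).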
In assay [4] the target is Human immunodeficiency virus type 1 reverse transcriptase (Human immunodeficiency virus 1, UniProt Q72547, Y181L). Description: Inhibitory concentration against HIV-1 reverse transcriptase mutant (Tyr-181 to Leu). In a few lines: (§1)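 Scintillation proximity assay for RNA-dependent DNA polymerase activity of recombinant purified RT. The template is a 50-mer RNA annealed at its 5'-end to a biotinylated 17-mer DNA primer. Buffer is 50 mM Tris-HCl pH 8.0 with 80 mM KCl, 10 mM MgCl2, 10 mM DTT and 0.012% CHAPS. Final levels are 2 nM RT, 39 nM template-primer, 75 nM each dATP/dCTP/dGTP/[3H]TTP, and inhibitor serially diluted over 90 μM–0.01 nM. RT, template-primer and inhibitor are preincubated 15 min at 37 °C. The reaction runs 10 min at 37 °C and is stopped with EDTA. Incorporated label is captured on streptavidin scintillant beads and counted to give IC50.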

Assay [5] deals with Human immunodeficiency virus type 1 reverse transcriptase (Human immunodeficiency virus 1, UniProt Q72547, Y181C). Put plainly: Inhibitory concentration against HIV-1 reverse transcriptase mutant (Tyr-181 to Cys). In short, it runs like this: as §1

Turning to `CC(=O)O[C@@H]1c2c(c3c(c4c(-c5ccccc5)cc(=O)oc24)OC(C)(C)C=C3)O[C@H](C)[C@H]1C`, the concentration for half-maximal inhibition (IC50) in assay [1] came to 0.72 µM.

Regarding `C[C@H]1Oc2c3c(c4c(-c5ccccc5)cc(=O)oc4c2C(=O)[C@@H]1C)OC(C)(C)C=C3`, the IC50 was found to be 18 µM in the assay with MOLT-4 and 10 µM in assay [1].

As for `CC(=O)O[C@H]1c2c(c3c(c4c(-c5ccccc5)cc(=O)oc24)OC(C)(C)C=C3)O[C@H](C)[C@H]1C`, the IC50 in assay [1] was more than 100 µM.

Turning to `C[C@@H]1[C@@H](C)Oc2c3c(c4c(-c5ccccc5)cc(=O)oc4c2[C@@H]1O)OC(C)(C)C=C3`, the IC50 with MOLT-4 was found to be 25 µM; in assay [2], 1.6 µM; in assay [1] it was 0.13 µM. Moreover, in assay [3], the Selectivity index is 16.

Consider `C[C@H]1Oc2c3c(c(/C(=C\C(=O)O)c4ccccc4)c(O)c2C(=O)[C@@H]1C)OC(C)(C)C=C3`, for which the 50% inhibitory concentration (IC50) in assay [1] was more than 100 µM.

In assay [1], `CC1[C@H](O)c2c(c3c(c4c(-c5ccccc5)cc(=O)oc24)O[C@@H]2[C@H]3C2(C)C)O[C@@H]1C` (single isomer, unassigned) yielded a 50% inhibitory concentration (IC50) of more than 100 µM.

On to `C[C@@H]1C(=O)c2c(O)c(/C(=C\C(=O)O)c3ccccc3)c3c(c2O[C@@H]1C)C=CC(C)(C)O3`, for which the IC50 in assay [1] was more than 100 µM.

`CC1[C@H](O)c2c(c3c(c4c(-c5ccccc5)cc(=O)oc24)O[C@H]2[C@@H]3C2(C)C)O[C@@H]1C` (single isomer, unassigned): in assay [1], the IC50 came out at 70 µM. In other words, the double-digit micromolar range.

As to `CC1=Cc2c(c3c(c4c(-c5ccccc5)cc(=O)oc24)OC(C)(C)C=C3)O[C@@H]1C`, in assay [1], the IC50 amounted to 9 µM.

As for `C[C@H]1[C@H](O)c2c(c3c(c4c(-c5ccccc5)cc(=O)oc24)OC(C)(C)C=C3)O[C@@H]1C`, the IC50 in the assay with MOLT-4 stood at 55 µM; in assay [2], 1.4 µM; in assay [1] it was 0.038 µM; in assay [4], 0.41 µM; in assay [5], 0.16 µM. Also, the Selectivity index in assay [3] was found to be 39.

In the case of `C[C@@H]1[C@H](O)c2c(c3c(c4c(-c5ccccc5)cc(=O)oc24)OC(C)(C)C=C3)O[C@@H]1C`, the values for the IC50 (with MOLT-4; in assay [1]) were 33 µM and 30 µM, respectively.

Consider `CC(C)=CCN1Cc2cc(Cl)cc3[nH]c(=S)n(c23)C[C@@H]1C`, for which the IC50 worked out at 19 µM in the assay with MOLT-4, 0.19 µM in assay [2] and 0.7 µM in assay [1]. Besides, in assay [3], the Selectivity index stood at 100.

As to `C[C@H]1[C@@H](C)Oc2c3c(c4c(-c5ccccc5)cc(=O)oc4c2[C@@H]1O)OC(C)(C)C=C3`, the figures for the half-maximal inhibitory concentration (IC50) (with MOLT-4; in assay [1]) were 15 µM and 11 µM, respectively.

Turning to `C[C@@H]1[C@H](C(=O)c2ccc(Br)cc2)c2c(c3c(c4c(-c5ccccc5)cc(=O)oc24)OC(C)(C)C=C3)O[C@@H]1C`, the IC50 in assay [1] was 46 µM.

Take `C[C@@H]1C(=O)c2c(c3c(c4c(-c5ccccc5)cc(=O)oc24)OC(C)(C)C=C3)O[C@@H]1C`: the IC50 in the assay with MOLT-4 came out at 6.2 µM; in assay [1], 100 µM.
